Experimental findings from ChEMBL document CHEMBL1149261, “New constrained "molecular tongs" designed to dissociate HIV-1 protease dimer” (J Med Chem, 2004) are described below.

In experiment [1] the target is T1, Human immunodeficiency virus type 1 protease (Human immunodeficiency virus 1, UniProt Q72874). Kind of experiment: Inhibition of dimerization of HIV1 protease. In a few lines: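 Zhang kinetic analysis using the same fluorogenic DABCYL/EDANS substrate assay (pH 4.7 acetate buffer, 30 °C, ex 340/em 490 nm). Initial substrate held constant; at least four protease concentrations (4.7–13.6 nM) tested at several inhibitor concentrations. Dimerization inhibition constant Kid derived from Zhang plots.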

The target in experiment [2] is T1, Human immunodeficiency virus type 1 protease. Kind of experiment: Inhibition of HIV1 protease. The procedure, abridged: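 Protease activity read with fluorogenic substrate DABCYL-γ-Abu-Ser-Gln-Asn-Tyr-Pro-Ile-Val-Gln-EDANS in 100 mM sodium acetate, 1 mM EDTA, 1 M NaCl, pH 4.7, 30 °C. Substrate and inhibitor (DMSO, 3% v/v final) preincubated 3 min, then enzyme added (7.5 nM final). Fluorescence (ex 340, em 490 nm) followed 3 min. 8–10 inhibitor concentrations; IC50 fitted to %inhibition = 100[I]0/(IC50+[I]0).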

In experiment [3] the target is Human immunodeficiency virus type 1 protease (Human immunodeficiency virus 1) (UniProt Q72874). The experiment is described as follows: Inhibition of HIV1 protease at 5.7 uM. The procedure, abridged:
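Fluorogenic assay with DABCYL-γ-Abu-Ser-Gln-Asn-Tyr-Pro-Ile-Val-Gln-EDANS substrate, in 100 mM sodium acetate, 1 mM EDTA and 1 M NaCl at pH 4.7 and 30 °C, with 3% v/v DMSO final. Substrate and inhibitor were preincubated for 3 min. The reaction was started with HIV-1 protease (7.5 nM final). The fluorescence increase (ex 340/em 490 nm) was followed over 3 min and compared with a substrate-only blank to give % inhibition.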

The structures appear in SMILES notation.

In general, Ki refers to the equilibrium dissociation constant of an inhibitor or competing ligand from its target. The term IC50 denotes the concentration needed to halve the response being measured. A higher IC50 goes with lower potency. In experiment [1], `COC(=O)[C@@H](NC(=O)[C@H](CC(C)C)NC(=O)[C@@H](NC(=O)CCCOc1ccc2ccc(OCCCC(=O)N[C@@H](CCC(=O)OC(C)(C)C)C(=O)N[C@@H](CC(C)C)C(N)=O)nc2c1)C(C)C)C(C)C` displayed an inhibitory constant (Ki) of 0.53 µM. Also, the midpoint of inhibition in experiment [2], the IC50, lay at 1.8 µM.
In the same order, the values of `COC(=O)[C@@H](NC(=O)[C@H](CC(C)C)NC(=O)[C@@H](NC(=O)CCCOc1ccc2ccc(OCCCC(=O)N[C@@H](CCC(=O)O)C(=O)N[C@@H](CC(C)C)C(N)=O)cc2c1)C(C)C)C(C)C` are 0.9 µM and 2.8 µM.
In the same order, the values of `COC(=O)[C@@H](NC(=O)[C@H](CC(C)C)NC(=O)[C@@H](NC(=O)CCCOc1ccc2ccc(OCCCC(=O)N[C@H](C(=O)N[C@@H](CC(C)C)C(=O)N[C@H](C(=O)OC)C(C)C)C(C)C)nc2c1)C(C)C)C(C)C` are 0.13 µM and 1.4 µM.
For `COC(=O)[C@H](CC(N)=O)NC(=O)[C@H](CC(C)C)NC(=O)[C@@H](NC(=O)CCCOc1ccc2ccc(OCCCC(=O)N[C@H](C(=O)N[C@@H](CC(C)C)C(=O)N[C@H](C(=O)OC)C(C)C)C(C)C)cc2n1)[C@@H](C)O`, in experiment [1], the affinity corresponds to a Ki of 0.08 µM. In addition, in experiment [2], the IC50 is 5.1 µM.
In the case of `COC(=O)[C@H](CC(C)C)NC(=O)[C@@H](NC(=O)CCCOc1ccc2ccc(OCCCC(=O)N[C@H](C(=O)N[C@@H](CC(C)C)C(=O)N[C@H](C(=O)OC)C(C)C)C(C)C)cc2c1)[C@@H](C)O`, the inhibitory constant (Ki) amounted to 1.4 µM in experiment [1] and 10.3 µM in experiment [2]. Also, the IC50 in experiment [2] amounted to 4 µM.
As to `COC(=O)[C@@H](NC(=O)[C@H](CC(C)C)NC(=O)[C@@H](NC(=O)CCCOc1ccc2ccc(OCCCC(=O)N[C@@H](Cc3ccc(O)cc3)C(=O)N[C@@H](CCC(=O)OC(C)(C)C)C(=O)N[C@@H](CC(C)C)C(N)=O)nc2c1)C(C)C)C(C)C`, the Ki in experiment [1] was found to be 0.41 µM. The midpoint of inhibition in experiment [2], the IC50, lay at 1 µM.
The matching figures for `COC(=O)[C@@H](NC(=O)[C@H](CC(C)C)NC(=O)[C@@H](NC(=O)CCCOc1ccc2ccc(OCCCC(=O)N[C@@H](Cc3ccc(O)cc3)C(=O)N[C@@H](CCC(=O)OC(C)(C)C)C(=O)N[C@@H](CC(C)C)C(N)=O)cc2c1)C(C)C)C(C)C`: 0.23 µM and 1.1 µM.
The compound `CC[C@H](C)[C@H](NC(=O)CCCOc1ccc2ccc(OCCCC(=O)N[C@H](C(=O)N[C@@H](CC(C)C)C(=O)N[C@H](C(=O)OC)C(C)C)C(C)C)cc2n1)C(=O)N[C@H](C(N)=O)[C@@H](C)O` had a Ki in experiment [1] of 0.25 µM. In addition, in experiment [2], the IC50 was 1.7 µM and the Ki was determined as 4.3 µM.
In turn, `COC(=O)[C@@H](NC(=O)[C@H](CC(C)C)NC(=O)[C@@H](NC(=O)CCCOc1ccc2ccc(OCCCC(=O)N[C@H](C(=O)N[C@@H](CC(C)C)C(=O)N[C@H](C(=O)OC)C(C)C)C(C)C)cc2c1)C(C)C)C(C)C` displayed a Ki in experiment [1] of 0.56 µM. The compound further registered an IC50 in experiment [2] of 3.5 µM.
As for `COC(=O)[C@H](CC(C)C)NC(=O)[C@@H](NC(=O)CCCOc1ccc2ccc(OCCCC(=O)N[C@H](C(=O)N[C@@H](CC(C)C)C(=O)N[C@H](C(=O)OC)C(C)C)C(C)C)cc2n1)[C@@H](C)O`, in experiment [1], the Ki came out at 1.5 µM. The compound also had an IC50 in experiment [2] of 1.4 µM.
In the same order, the values of `CC[C@H](C)[C@H](NC(=O)[C@H](CCC(N)=O)NC(=O)CCCOc1ccc2ccc(OCCCC(=O)N[C@H](C(=O)N[C@@H](CC(C)C)C(=O)N[C@H](C(=O)OC)C(C)C)C(C)C)cc2c1)C(=O)N[C@H](C(N)=O)[C@@H](C)O` are 2.3 µM and 2.8 µM.
In general, inhibition refers to the percentage by which the read-out fell short of the control. A high value points to a strong effect. In the case of `CC[C@H](C)[C@H](NC(=O)[C@H](CCC(N)=O)NC(=O)CCCOc1ccc2ccc(OCCCC(=O)N[C@H](C(=O)N[C@@H](CC(C)C)C(=O)N[C@H](C(=O)OC)C(C)C)C(C)C)cc2n1)C(=O)N[C@H](C(N)=O)[C@@H](C)O`, in experiment [3], the inhibition stood at 30%.
`CC[C@H](C)[C@H](NC(=O)CCCOc1ccc2ccc(OCCCC(=O)N[C@H](C(=O)N[C@@H](CC(C)C)C(=O)N[C@H](C(=O)OC)C(C)C)C(C)C)cc2c1)C(=O)N[C@H](C(N)=O)[C@@H](C)O` registered a Ki in experiment [1] of 1.5 µM. Further, in experiment [2], half-maximal inhibition (IC50) required 4.3 µM and the affinity corresponds to a Ki of 6.2 µM.
For the compound `COC(=O)[C@@H](NC(=O)[C@H](CC(C)C)NC(=O)[C@@H](NC(=O)CCCOc1ccc2ccc(OCCCC(=O)N[C@@H](CCC(=O)OC(C)(C)C)C(=O)N[C@@H](CC(C)C)C(N)=O)cc2c1)C(C)C)C(C)C`, the Ki in experiment [1] was found to be 0.42 µM. The compound also gave an IC50 in experiment [2] of 1.1 µM.
The matching figures for `CC[C@H](C)[C@H](NC(=O)CCCOc1ccc2ccc(OCCCC(=O)N[C@H](C(=O)N[C@@H](CC(C)C)C(=O)N[C@H](C(=O)OC)C(C)C)C(C)C)cc2n1)C(=O)N[C@H](C(=O)N[C@@H](CC(C)C)C(=O)OC)[C@@H](C)O`: 0.4 µM and 5.3 µM.
In experiment [3], `COC(=O)[C@@H](NC(=O)[C@H](CC(C)C)NC(=O)[C@@H](NC(=O)CCCOc1ccc2ccc(OCCCC(=O)N[C@@H](CCC(=O)O)C(=O)N[C@@H](CC(C)C)C(N)=O)nc2c1)C(C)C)C(C)C` displayed an inhibition of 20%.
The compound `CC[C@@H](C)[C@H](NC(=O)[C@@H](NC(=O)CCCOc1ccc2ccc(OCCCC(=O)N[C@H](C(=O)N[C@H](C(=O)N[C@H](C(=O)OC)C(C)C)[C@H](C)CC)[C@@H](C)O)nc2c1)[C@@H](C)O)C(=O)N[C@H](C(=O)OC)C(C)C` showed a Ki in experiment [1] of 1.9 µM. The inhibition in experiment [3] came to 45%.
